ChEMBL document CHEMBL3124806, “Imidazopyridine-fused [1,3]-diazepinones: synthesis and antiproliferative activity” (Eur J Med Chem, 2014)

Tests used:
Ovis aries = organism: Ovis aries; experiment: Inhibition of sheep brain tubulin polymerization at 100 uM after 40 mins by DAPI staining-based fluorescence assay
Summary of the method: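 Microtubular protein was purified from sheep brain by two assembly/disassembly cycles (37 °C/0 °C) in MES buffer (100 mM MES pH 6.6, 1 mM EGTA, 0.5 mM MgCl₂). Compound in DMSO was added to 10 µM tubulin with 10 µM DAPI and incubated 40 min at RT. GTP (1 mM) was then added, and assembly was followed by DAPI fluorescence at 37 °C.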

MDA-MB-435 = experiment: Cytotoxicity against human MDA-MB-435 cells assessed as cell growth at 10 uM after 48 hrs by MTT assay relative to untreated control; type: functional; conditions: MDA-MB-435, 48 h, read-out: Activity
Summary of the method: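 Melanoma lines grown at 37 °C in humidified 5% CO2: MDA-MB-435 in DMEM/Ham's F12 1:1 with 10% FCS and antibiotics, SK-MEL-2 in RPMI-1640 with 10% FCS. Cells plated 24 h, then exposed 48 h to 100–0.01 µM (dilutions from fresh 100 µM stock in medium). MTT 0.5 mg/mL added for 4 h, crystals dissolved in EtOH/DMSO 1:1, absorbance read at 540 nm. Mean ± SD of three independent experiments.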

| inhibition (Ovis aries) [%] | SMILES | growth at 10 µM (MDA-MB-435) [%] |
| --- | --- | --- |
| 8 | C[C@@H]1NC(=O)Nc2nc3ccccn3c2C1=O | 86 |
| 30 | C[C@@H]1NC(c2ccc([N+](=O)[O-])cc2)=Nc2nc3ccccn3c2C1=O | 99 |
